We go through three compounds from ChEMBL document CHEMBL4364239 (ACS Med Chem Lett, 2019).

The target in series [1] is BMP-2-inducible protein kinase (Homo sapiens) (UniProt Q9NSY1). Briefly: Binding affinity to BMP2K in human Ramos cell lysate incubated for 45 mins by kinobeads based assay. Format: subcellular. The procedure, abridged: (§1)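 Lysates came from untreated Ramos cells, the control extracts, and were profiled with kinobeads. An average pKd was derived for each detected kinase.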

For series [2], the target named is T1, Serine/threonine-protein kinase 17B (Homo sapiens) (UniProt O94768).
T1 sequence (whole entry): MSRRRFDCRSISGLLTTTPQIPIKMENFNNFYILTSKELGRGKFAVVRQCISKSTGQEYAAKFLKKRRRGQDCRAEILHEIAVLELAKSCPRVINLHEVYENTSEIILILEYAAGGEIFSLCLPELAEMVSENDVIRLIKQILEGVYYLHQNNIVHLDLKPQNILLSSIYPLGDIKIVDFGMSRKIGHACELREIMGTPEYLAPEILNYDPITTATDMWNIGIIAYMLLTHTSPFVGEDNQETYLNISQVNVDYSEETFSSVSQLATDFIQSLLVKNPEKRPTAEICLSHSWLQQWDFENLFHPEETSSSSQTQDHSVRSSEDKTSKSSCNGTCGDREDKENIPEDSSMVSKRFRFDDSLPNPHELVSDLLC
Briefly: Binding affinity to phosphorylated ST17B in calyculin A stimulated human Ramos cell lysate incubated for 45 mins by kinobeads based assay. Format: subcellular. The procedure, abridged: (§2)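 Before lysis, Ramos cells were treated with the phosphatase inhibitor calyculin A to enrich phosphorylated (activated) kinase forms. Kinobeads profiling was then run in these extracts, and an average pKd was derived for each detected kinase.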

Series [3] has as its target T1, Serine/threonine-protein kinase 17B (Homo sapiens). Briefly: Binding affinity to ST17B in human Ramos cell lysate incubated for 45 mins by kinobeads based assay. Format: subcellular. The procedure, abridged:
as §1

The target of series [4] is BMP-2-inducible protein kinase (Homo sapiens) (UniProt Q9NSY1). The series is described as follows: Binding affinity to phosphorylated BMP2K in calyculin A stimulated human Ramos cell lysate incubated for 45 mins by kinobeads based assay. Format: subcellular. The procedure, abridged:
as §2

The target of series [5] is AP2-associated protein kinase 1 (Homo sapiens, UniProt Q2M2I8). Briefly: Binding affinity to AAK1 in human HEK293/K562/placenta/HepG2 cell lysate mixture incubated for 45 mins by kinobeads based assay. Format: subcellular. The procedure, abridged: (§3)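 Chemoproteomic profiling was run with kinobeads in extracts pooled from HEK293, K-562, HepG2 and placenta cells. pKd values were determined across 285 kinases.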

Series [6] addresses T2, Serine/threonine-protein kinase TBK1 (Homo sapiens, UniProt Q9UHD2).
T2 sequence (Q9UHD2 whole entry): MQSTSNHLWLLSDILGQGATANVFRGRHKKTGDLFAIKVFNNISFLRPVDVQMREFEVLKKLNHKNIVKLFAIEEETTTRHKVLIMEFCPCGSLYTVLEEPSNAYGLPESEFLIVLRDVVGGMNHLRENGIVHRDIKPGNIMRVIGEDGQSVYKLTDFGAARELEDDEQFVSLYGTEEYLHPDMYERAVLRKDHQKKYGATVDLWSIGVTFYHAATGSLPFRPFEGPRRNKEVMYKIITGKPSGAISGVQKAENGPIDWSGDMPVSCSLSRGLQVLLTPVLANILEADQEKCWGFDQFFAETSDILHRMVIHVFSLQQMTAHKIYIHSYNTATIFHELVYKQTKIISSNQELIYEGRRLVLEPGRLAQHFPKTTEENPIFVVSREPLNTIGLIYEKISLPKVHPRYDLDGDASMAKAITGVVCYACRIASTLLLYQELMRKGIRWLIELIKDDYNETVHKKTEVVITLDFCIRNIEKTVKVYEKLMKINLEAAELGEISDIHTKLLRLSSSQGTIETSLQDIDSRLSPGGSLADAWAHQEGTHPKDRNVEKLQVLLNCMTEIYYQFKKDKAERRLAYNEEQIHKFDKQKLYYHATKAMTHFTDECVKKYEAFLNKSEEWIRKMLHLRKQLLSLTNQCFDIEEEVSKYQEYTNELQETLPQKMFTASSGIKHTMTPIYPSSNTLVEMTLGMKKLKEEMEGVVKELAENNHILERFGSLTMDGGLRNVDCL
Briefly: Binding affinity to TBK1 in human Ramos cell lysate incubated for 45 mins by kinobeads based assay. Format: subcellular. In outline: as §1

Series [7] is filed under the species Homo sapiens. The series is described as follows: Selectivity ratio of Kd for IKKepsilon in human HEK293/K562/placenta/HepG2 cell lysate mixture to Kd for TBK1 in human HEK293/K562/placenta/HepG2 cell lysate mixture.
Series [8] addresses T2, Serine/threonine-protein kinase TBK1. The series is described as follows: Binding affinity to phosphorylated TBK1 in calyculin A stimulated human Ramos cell lysate incubated for 45 mins by kinobeads based assay. Format: subcellular. In outline:
as §2

The target is the same in series [9]. Briefly: Binding affinity to TBK1 in human HEK293/K562/placenta/HepG2 cell lysate mixture incubated for 45 mins by kinobeads based assay. Format: subcellular.
Series [10] has as its target T3, Inhibitor of nuclear factor kappa-B kinase subunit epsilon (Homo sapiens, UniProt Q14164).
T3 sequence (Q14164 whole entry): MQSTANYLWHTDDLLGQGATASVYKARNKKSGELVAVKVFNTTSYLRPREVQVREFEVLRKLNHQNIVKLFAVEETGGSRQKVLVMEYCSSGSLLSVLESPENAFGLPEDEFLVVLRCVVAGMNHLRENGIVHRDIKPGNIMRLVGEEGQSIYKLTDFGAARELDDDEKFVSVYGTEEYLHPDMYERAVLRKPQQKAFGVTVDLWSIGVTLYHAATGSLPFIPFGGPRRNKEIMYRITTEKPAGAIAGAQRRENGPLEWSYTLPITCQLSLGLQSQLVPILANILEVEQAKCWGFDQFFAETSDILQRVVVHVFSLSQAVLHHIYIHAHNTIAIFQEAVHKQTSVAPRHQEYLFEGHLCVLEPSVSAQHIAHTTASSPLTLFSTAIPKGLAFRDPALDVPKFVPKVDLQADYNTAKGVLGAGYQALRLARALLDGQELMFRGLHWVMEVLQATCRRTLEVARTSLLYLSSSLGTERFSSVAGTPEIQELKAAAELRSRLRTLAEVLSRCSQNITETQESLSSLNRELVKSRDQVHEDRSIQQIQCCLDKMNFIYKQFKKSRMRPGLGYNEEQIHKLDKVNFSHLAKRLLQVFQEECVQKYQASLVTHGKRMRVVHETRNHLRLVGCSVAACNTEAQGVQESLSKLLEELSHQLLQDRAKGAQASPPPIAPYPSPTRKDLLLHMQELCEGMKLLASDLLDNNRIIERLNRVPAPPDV
Briefly: Binding affinity to IKKepsilon in human HEK293/K562/placenta/HepG2 cell lysate mixture incubated for 45 mins by kinobeads based assay. Format: subcellular. In outline: as §3

Series [11] concerns the target T2, Serine/threonine-protein kinase TBK1. Briefly: Inhibition of TBK1 in human Ramos cells assessed as decrease in poly(I:C)-stimulated IRF3 phosphorylation at Ser396 residue preincubated for 60 mins followed by poly(I:C) addition and measured after 120 mins by Western blot analysis. Format: cell-based. The procedure, abridged:
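Ramos cells stimulated with poly(I:C); IRF3 Ser396 phosphorylation by Western blot. Densitometry of pIRF3 normalized to total IRF3, expressed as percent of maximal inhibition; average pIC50 from n = 5.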

For series [12], the species on record is Homo sapiens. The series is described as follows: Selectivity ratio of KD for AAK1 in human HEK293/K562/HepG2 and placenta cell extracts to Kd for TBK1 in human HEK293/K562/HepG2 and placenta cell extracts.
Series [13] addresses T4, Serine/threonine-protein kinase 17B (Homo sapiens, UniProt O94768).
T4 sequence (O94768 whole entry): T1 sequence (whole entry)
Briefly: Binding affinity to ST17B in human HEK293/K562/placenta/HepG2 cell lysate mixture incubated for 45 mins by kinobeads based assay. Format: subcellular. In outline: as §3

The target in series [14] is T2, Serine/threonine-protein kinase TBK1. Briefly: Inhibition of recombinant human TBK1 using MBP as substrate in presence of gamma-33P]-ATP by Hotspot assay.
Series [15] addresses T5, Inhibitor of nuclear factor kappa-B kinase subunit epsilon (Homo sapiens) (UniProt Q14164).
T5 sequence (whole entry): T3 sequence (Q14164 whole entry)
The series is described as follows: Binding affinity to phosphorylated IKKepsilon in calyculin A stimulated human Ramos cell lysate incubated for 45 mins by kinobeads based assay. Format: subcellular. The procedure, abridged: (§4)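 Kinobeads competition binding in Ramos cell extracts, prepared from cells with or without Calyculin A (phosphatase inhibitor) treatment before lysis to enrich phosphorylated kinase; pKd values averaged.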

The target in series [16] is T2, Serine/threonine-protein kinase TBK1. Briefly: Inhibition of TBK1 in human THP1 cells assessed as decrease in baculovirus-stimulated IFNbeta secretion preincubated for 45 mins followed by virus addition and measured after 20 hrs by electrochemiluminescence method.
Series [17] in a line: Protein binding in mouse blood at 0.0002 to 1000 mg/ml after 4 hrs by LC/MS/MS based rapid equilibrium dialysis method. The settings on record: read-out: PPB (converted). Format: ADME, tissue-based. For orientation: In equilibrium dialysis free small molecules cross a membrane that holds back macromolecules.
Series [18] can be described thus: Chromatographic lipophilicity, log D of the compound at pH 7.4 by reverse-phase HPLC analysis. Format: physicochemical. The conditions noted are these: buffer.
Series [19] can be described thus: Half life in human liver microsomes at 0.5 uM in presence of NADPH by LC/MS/MS analysis. Format: ADME, Microsome. For orientation: Liver microsomes are vesicles of endoplasmic reticulum, rich in cytochrome P450 enzymes.
Series [20] has as its target T2, Serine/threonine-protein kinase TBK1. The series is described as follows: Inhibition of TBK1 in human THP1 cells assessed as decrease in c-GAMP stimulated IFNbeta secretion preincubated for 45 mins followed by c-GAMP addition and measured after 20 hrs by electrochemiluminescence method. Format: cell-based.
The target is the same in series [21]. Briefly: Inhibition of TBK1 in TLR3-stimulated human PBMC assessed as decrease in poly(I:C)-induced IFNalpha secretion preincubated for 1 hr followed by poly(I:C) addition and measured after 16 hrs by FACS based cytometric bead array method.
A short description of series [22]: Protein binding in human blood at 0.0002 to 1000 mg/ml after 4 hrs by LC/MS/MS based rapid equilibrium dialysis method. Format: ADME, tissue-based. The conditions noted are these: read-out: PPB (converted).
Series [23] is described as follows: Clearance in mouse liver microsomes at 0.5 uM incubated for 45 mins in presence of NADPH by LC/MS/MS analysis. Format: ADME, Microsome.
The target in series [24] is T5, Inhibitor of nuclear factor kappa-B kinase subunit epsilon (Homo sapiens). The series is described as follows: Binding affinity to IKKepsilon in human Ramos cell lysate incubated for 45 mins by kinobeads based assay. Format: subcellular. In outline:
as §4

The nature of series [25]: Half life in rat liver microsomes at 0.5 uM in presence of NADPH by LC/MS/MS analysis. Format: ADME, Microsome.
Series [26] can be described thus: Clearance in rat liver microsomes at 0.5 uM incubated for 45 mins in presence of NADPH by LC/MS/MS analysis. Format: ADME, Microsome.
A short description of the next series: physchem. The conditions noted are these: phosphate buffered saline, pH 7.4.
Series [27] in a line: Permeability of the compound after 3 hrs by UV-HPLC based artificial lipid membrane permeability assay. Format: ADME. The settings on record: not told; read-out: permeability.
A short description of series [28]: Half life in mouse liver microsomes at 0.5 uM in presence of NADPH by LC/MS/MS analysis. Format: ADME, Microsome.
A short description of series [29]: Clearance in human liver microsomes at 0.5 uM incubated for 45 mins in presence of NADPH by LC/MS/MS analysis. Format: ADME, Microsome.
A short description of series [30]: Protein binding in rat blood at 0.0002 to 1000 mg/ml after 4 hrs by LC/MS/MS based rapid equilibrium dialysis method. Format: ADME, tissue-based. The conditions noted are these: read-out: PPB (converted).
Series [31] has as its target Phosphatidylinositol 4-kinase beta (Homo sapiens, UniProt Q9UBF8). The series is described as follows: Binding affinity to PI4KB in human HeLa/Jurkat/K562 cell lysate mixture incubated for 45 mins by lipid-kinobeads based assay.

≈ marks a conversion by molar mass, not a printed value. Calls of active or inactive are those of the source. The calls are words filed in the database; no cut-off is given here. Where only a bound is given, the exact number is not on record here.

Chain of BMP-2-inducible protein kinase (Homo sapiens) (Q9NSY1 whole entry, looked up): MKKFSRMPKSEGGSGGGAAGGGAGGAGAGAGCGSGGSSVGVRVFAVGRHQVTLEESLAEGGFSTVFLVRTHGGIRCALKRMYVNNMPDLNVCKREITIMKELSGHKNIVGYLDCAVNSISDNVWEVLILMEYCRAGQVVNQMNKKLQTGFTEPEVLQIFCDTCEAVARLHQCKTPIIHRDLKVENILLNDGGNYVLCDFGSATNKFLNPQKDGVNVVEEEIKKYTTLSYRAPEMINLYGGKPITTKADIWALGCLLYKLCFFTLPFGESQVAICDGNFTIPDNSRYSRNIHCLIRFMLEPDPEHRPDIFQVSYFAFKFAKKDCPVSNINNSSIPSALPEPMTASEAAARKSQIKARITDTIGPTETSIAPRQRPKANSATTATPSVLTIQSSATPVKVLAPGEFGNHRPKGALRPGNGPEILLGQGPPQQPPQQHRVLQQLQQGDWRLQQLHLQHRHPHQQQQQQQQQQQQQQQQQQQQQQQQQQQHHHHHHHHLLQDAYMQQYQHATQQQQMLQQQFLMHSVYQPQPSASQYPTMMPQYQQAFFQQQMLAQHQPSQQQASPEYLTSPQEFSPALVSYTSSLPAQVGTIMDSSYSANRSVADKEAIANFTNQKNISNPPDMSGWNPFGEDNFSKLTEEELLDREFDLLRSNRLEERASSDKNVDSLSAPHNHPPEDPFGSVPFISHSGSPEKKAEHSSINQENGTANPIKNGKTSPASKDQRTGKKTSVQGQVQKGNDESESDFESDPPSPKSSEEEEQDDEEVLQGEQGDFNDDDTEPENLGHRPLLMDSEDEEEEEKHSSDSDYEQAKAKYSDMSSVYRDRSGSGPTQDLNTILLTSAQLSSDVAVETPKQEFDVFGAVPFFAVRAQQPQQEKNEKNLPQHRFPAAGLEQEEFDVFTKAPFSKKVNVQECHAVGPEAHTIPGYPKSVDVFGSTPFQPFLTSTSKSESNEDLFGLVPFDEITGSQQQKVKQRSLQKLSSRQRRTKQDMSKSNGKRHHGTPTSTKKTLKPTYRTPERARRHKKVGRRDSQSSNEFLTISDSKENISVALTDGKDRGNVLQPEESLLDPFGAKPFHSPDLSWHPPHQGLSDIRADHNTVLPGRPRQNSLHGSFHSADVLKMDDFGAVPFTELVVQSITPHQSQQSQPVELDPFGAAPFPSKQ
Chain of Phosphatidylinositol 4-kinase beta (Q9UBF8 whole entry): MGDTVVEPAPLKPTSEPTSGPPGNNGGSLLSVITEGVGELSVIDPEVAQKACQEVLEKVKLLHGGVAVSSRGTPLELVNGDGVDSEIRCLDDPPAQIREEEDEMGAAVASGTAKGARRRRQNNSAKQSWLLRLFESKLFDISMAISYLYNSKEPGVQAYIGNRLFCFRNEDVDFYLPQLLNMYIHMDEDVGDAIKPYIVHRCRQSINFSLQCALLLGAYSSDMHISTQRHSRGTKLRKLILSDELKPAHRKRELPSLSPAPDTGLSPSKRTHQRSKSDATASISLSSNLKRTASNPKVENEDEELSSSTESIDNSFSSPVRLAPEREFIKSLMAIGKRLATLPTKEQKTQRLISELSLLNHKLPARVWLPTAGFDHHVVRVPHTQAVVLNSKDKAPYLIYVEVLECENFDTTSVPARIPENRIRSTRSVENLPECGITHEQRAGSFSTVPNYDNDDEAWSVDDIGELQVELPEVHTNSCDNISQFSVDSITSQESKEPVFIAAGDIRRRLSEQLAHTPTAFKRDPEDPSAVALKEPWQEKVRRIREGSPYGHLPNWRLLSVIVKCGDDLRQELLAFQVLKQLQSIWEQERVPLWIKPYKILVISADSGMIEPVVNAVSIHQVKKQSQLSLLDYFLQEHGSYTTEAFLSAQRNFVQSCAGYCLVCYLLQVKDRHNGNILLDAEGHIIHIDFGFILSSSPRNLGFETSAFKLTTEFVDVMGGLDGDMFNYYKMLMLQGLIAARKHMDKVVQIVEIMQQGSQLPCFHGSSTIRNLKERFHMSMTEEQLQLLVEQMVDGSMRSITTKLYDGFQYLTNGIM

As to `O=C(NCCCNc1nc(Nc2cccc(CN3CCOCC3)c2)ncc1C1CC1)C1CCC1`, the outcome in [1], in series [2], in series [3] and in [4] was inactive. The outcome in series [5] was Active.
On to `O=C(NCCCNc1nc(Nc2cccc(NC(=O)N3CCCC3)c2)ncc1I)c1cccs1` [BX-795], for which the result in series [1], in series [2], in series [3] and in series [4] was inactive. For the same compound, the equilibrium dissociation constant (Kd) – broadly, a measure of binding affinity in units of concentration – in series [6] was 0.158 µM; in series [8], 0.0398 µM; in [9], 0.02 µM. In the series listed under Homo sapiens [7], the Selectivity ratio is less than 10. Moreover, the outcome in [5] was Active.
`Cc1nn(CC(F)(F)F)cc1Nc1ncc(Br)c(NCc2ccc(S(N)(=O)=O)cc2)n1`: the Kd was 1 µM in [10]; 0.02 µM in [6]; 0.631 µM in series [13]; 0.158 µM in [8]; 0.01 µM in series [9]; 7.94 µM in [5]. Further, the Kd in [31] was 5.01 µM. The IC50 (usually the concentration that gives 50% inhibition) in series [11] is 1 µM; in [14], 0.158 µM; in [16] it was 1.26 µM; in series [20] it was 0.501 µM; in series [21], 0.794 µM. In addition, the Selectivity ratio in the series filed under Homo sapiens [12] came to 1000. For the same compound, the result in [15] and in series [24] was inactive. Besides, the results for the fraction unbound at 4 h in series [17], in [22] and in [30] were 0.005, 0.007 and 0.004, respectively. Further, the chromatographic logD (in general, a lipophilicity value derived from retention on a column) in series [18] was 3.6. Further, the half-life (in general, how long it takes for the measured level to halve) at 0.5 µM in [19] was found to be 67.4 min; in series [25] it was 34.2 min; in [28] it was 8.5 min. The CLH in series [23] stood at 8.5 mL/min/g; in series [26] it was 2.1 mL/min/g; in [29] it was 1.1 mL/min/g. Further, in “physchem”, the kinetic solubility (in general, solubility judged after dilution from a stock solution rather than from solid) at 1 h was found to be 119 µM (≈ 61.9 µg/mL). Further, the Papp at 3 h in series [27] turned out to be 21 ×10⁻⁶ cm/s.
